Assay outcomes as filed in PubChem BioAssay.
Compounds with a hit are over-represented: about 3.5% of the library has one in this group of screens.
RGS4 act: RGS4 potentiation or activation | B-score at 10 µM | 0.92% of 310,000 active | HEK293 M3R/inducible RGS4, carbachol calcium flux Fluo4; hits give low values;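 active = B-score of the integrated calcium signal more than 4 SD below the library mean, with starting fluorescence not abnormally high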;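 note: negative B-score means reduced calcium response which marks RGS4 activation or potentiation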
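Material: M3R-expressing HEK293 line, RGS4 induced by doxycycline | Schedule: Overnight RGS4 induction, 30 min dye load 37 °C, 20 min compound RT | Measured by: Fluo4 fluorescence kinetic imaging of calcium | Read-out: Integrated calcium ratio converted to B score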
RGS4 block: inhibitors of human RGS4. 0.45% of 310,000 active. HEK293 M3R/RGS4 inducible, Fluo-4 calcium flux; hits give high values; triggered by carbachol at its EC20. P49798. B-score at 10 µM;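 active = B-score, a plate-corrected calcium signal, over three deviations above library mean, with baseline fluorescence within five deviations of library mean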;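 note: RGS4 expression induced by doxycycline in cells with stable M3 receptor; B-score is computed from the integrated fluorescence ratio over baseline after carbachol; higher B-score means a larger calcium signal and so more RGS4 inhibition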
Target sequence (P49798 whole entry, looked up): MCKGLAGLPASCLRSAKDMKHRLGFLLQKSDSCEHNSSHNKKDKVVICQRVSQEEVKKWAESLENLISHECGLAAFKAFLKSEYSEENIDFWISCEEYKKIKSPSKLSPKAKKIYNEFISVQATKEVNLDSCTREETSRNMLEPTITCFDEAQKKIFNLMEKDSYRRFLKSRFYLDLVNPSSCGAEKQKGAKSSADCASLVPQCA
MrgX1 agonist: human MrgX1 receptor agonism, primary screen; 0.44% of 310,000 active; B-score at 10 µM; MrgX1-HEK293 cells, Fluo-4 calcium fluorescence, agonist mode; hits give high values; Q96LB2;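 active = calcium response B-score plate-corrected fluorescence ratio at least 3 library SD, with starting fluorescence B-score inside 5 SD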
Target sequence (Q96LB2 whole entry, looked up): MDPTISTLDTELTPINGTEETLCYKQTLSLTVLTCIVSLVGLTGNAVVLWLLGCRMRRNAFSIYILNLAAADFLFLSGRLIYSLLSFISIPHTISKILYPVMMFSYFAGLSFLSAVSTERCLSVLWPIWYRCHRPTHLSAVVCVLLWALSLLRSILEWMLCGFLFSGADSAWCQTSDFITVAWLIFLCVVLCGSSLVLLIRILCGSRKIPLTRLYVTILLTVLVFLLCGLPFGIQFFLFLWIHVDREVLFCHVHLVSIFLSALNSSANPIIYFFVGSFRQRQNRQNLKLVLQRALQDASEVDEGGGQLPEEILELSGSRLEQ
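System: HEK293 cells stably expressing human MrgX1 receptor; Dosing: test compound in the initial addition of three; Schedule: overnight plating, then 30 min 37 °C plus 30 min room-temperature dye loading; Detection: kinetic calcium dye fluorescence, Fluo-4 NW; Controls: per-plate positive and negative controls for Z′ factor.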
MrgX1 allo act: allosterically activates human MrgX1 receptor signaling. Q96LB2. MrgX1-HEK293, Fluo-4 calcium flux, FDSS; hits give high values. B-score at 10 µM. 0.63% of 310,000 active;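 active = plate-corrected calcium response at least 3 library SD above typical, normal starting fluorescence, not activating the receptor alone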;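 note: compound read alongside a low EC10 to EC30 dose of BAM8-22 agonist; peak minus trough fluorescence over baseline measured at the second addition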
MrgX1 antag: human MrgX1 receptor antagonism, primary screen | MRGX1-HEK293 calcium flux, Fluo-4, BAM8-22 antagonism; hits give low values | Q96LB2 | AID 588676 | 1.3% of 310,000 active | B-score at 10 µM;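 active = calcium-response B-score plate-corrected more than 3 library SD below zero, starting fluorescence within 5 deviations, no agonist response on first addition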;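 note: peak minus trough fluorescence over baseline after final BAM8-22 challenge near maximal dose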
Hits are given with their value; - = inactive; . = not tested or not shown.

SMILES	RGS4 act	RGS4 block	MrgX1 agonist	MrgX1 allo act	MrgX1 antag
CN1C(=O)C(N=Nc2ccccc2C(=O)O)N(C)C1=S (stereo unspecified)	-	-	48.5	-	-
Cc1oc(-c2ccccc2F)nc1CS(=O)(=O)CC(=O)NCCN(C)C1CCCCC1	-	-	-	-	-5.7
CC(C)C(C(=O)Nc1ccncc1)c1ccc(Cl)cc1 (stereo unspecified)	-	-	-	-	-4.58
COc1ccccc1CNC(=O)C(NC(=O)c1ccccc1C)C(C)C (stereo unspecified)	-	-	-	-	-
O=c1cc(N2CCCCC2)c(-c2ccccc2)nn1Cc1c(Cl)cccc1Cl	-7.1	-	-	-	-
CC1CCN(c2nc(CN3CCCCC3)nc3scc(-c4ccccc4)c23)CC1	-7.4	-	-	-	-
O=C(Nc1cc(Sc2ccccn2)cc([N+](=O)[O-])c1)c1ccc(Cl)cc1	-8	-	-	-	-6.1
COc1cc(C(=O)N/N=C/c2ccc(OC(=O)c3cccc(C)c3)c(OC)c2)ccc1O	-7.06	-	-	-	-
CC(NC(=O)Cn1cc(C(F)(F)F)ccc1=O)c1ccc(F)cc1 (stereo unspecified)	-	-	-	6.9	-
Cc1oc(C)c(C(=O)O)c1C(=O)O	-	-	-	-	-
CC(=O)c1ccc(C(=O)N2CCc3c([nH]c4ccccc34)C2c2cccc(C)n2)s1 (stereo unspecified)	-	-	-	-	-
COc1ccc(C(C(=O)NC2CCCC2)N(C(=O)c2snc(C(N)=O)c2N)c2cccc(O)c2)cc1 (stereo unspecified)	-	-	-	6.5	-
CC(C)CCc1noc(CN(C)CCC2CCOCC2)n1	-	-	-	-	-
CCN(CC(=O)Nc1ccc(NC(C)=O)cc1)C(=O)CCCSc1nc2ccccc2[nH]1	-	-	-	-	-
O=C(CN1C(=O)/C(=C\c2ccccc2Cl)Oc2ccccc21)NCc1cccnc1	-	-	-	-	-
O=C(CCCc1nc(-c2ccccc2Cl)no1)N1CCOCC1	-	-	-	-	-
CCc1nn(CCCC(=O)NCc2ccco2)c(=O)c2cc3occc3n12	-	-	-	-	-
COc1ccc(C2=C/C(=C/c3cccnc3)C(=O)O2)cc1OC	-	-	-	-	-
O=S(=O)(c1cccc2nonc12)N1CCCCCC1	-	-	-	-	-
CCN(c1ccccc1)S(=O)(=O)c1ccc(Cl)c(C(=O)OCC(=O)c2[nH]c(C)c(C(C)=O)c2C)c1	-7.16	-	-	-	-
Cc1cnc(C(=O)OC(C)C(=O)Nc2ccccc2-c2ccccc2)cn1 (stereo unspecified)	-	-	-	-	-
O=C(NC1CCCCC1)C1COc2ccccc2O1 (stereo unspecified)	-7.6	-	-	-	-
O=C(c1ccco1)N1CCN(C(=O)N2CCCCC2)CC1	-	-	-	-	-
COCCN=c1scc(-c2cccs2)n1/N=C/c1ccc(O)c(O)c1O	-	-	-	16	-
COc1ccc(O)c(/C=C(\C#N)C(=O)Nc2ccccn2)c1	-	-	.	.	.
SMILES	RGS4 act	RGS4 block	MrgX1 agonist	MrgX1 allo act	MrgX1 antag
Cc1ccc(C(=O)NC(=S)NNC(=O)c2ccccc2O)cc1	-	-	-	-	-
Cc1ccc(S(=O)(=O)N2[C@@H](c3ccccc3)C(C(=O)O)=CC[C@H]2c2cccc(Cl)c2)cc1	.	.	-	7.39	-
O=C(NCc1cccnc1)c1ccc(COc2ccccc2Br)cc1	-	-	-	-	-
CCN(CC)C1CCN(C(=O)c2cc(COc3ccc(F)cc3Cl)on2)C1 (stereo unspecified)	-7.03	-	-	-	-
COc1ccc(C2=NCCn3nc4ccccc4c32)cc1	.	.	-	-	-
NC(N)=N/N=C/c1ccc(OS(=O)(=O)c2ccccc2)cc1	-8.4	-	30	-	-
Cc1cc(O)c(C(C)C)cc1N=Nc1ccccc1C(=O)O	-	-	-	-	-
CCOC(=O)c1cnn(-c2cccc(Cl)c2)c1N	-	-	-	-	-
Cc1cc(C(=O)COC(=O)c2ccccc2Br)c(C)n1CC1CCCO1 (stereo unspecified)	-	-	-	-	-
CN(CCCNC(=O)c1cc2c(Cl)nc3ccccc3c2s1)Cc1ccccc1	-	-	-	-	-
COc1ccc(/C=N/NC(=O)C(=O)N2CCCC2)cc1OC	-	-	-	-	-
N#CC1CC(c2ccc([N+](=O)[O-])cc2)=NN1c1ccc([N+](=O)[O-])cc1 (stereo unspecified)	-	-	-	-	-6.2
CC(C)c1[nH]nc2c1C(Cc1ccccc1)C(C#N)=C(N)O2 (stereo unspecified)	-7.58	-	-	-	-
CCCOc1ccc(N2C(=O)CC(N(CCc3ccc(OC)cc3)C(=O)c3ccccc3)C2=O)cc1 (stereo unspecified)	-	-	-	-	-4.6
Cc1[nH]c(C)c(S(=O)(=O)N2CCCCC2C)c1C(=O)N1CCCC1 (stereo unspecified)	-	-	-	-	-
Cc1ccc(NC(=O)C2CCCN2S(=O)(=O)c2ccc3c(c2)n(C)c(=O)c(=O)n3C)cc1C (stereo unspecified)	-7	-	-	-	-
COc1cc(C(=O)NNC(=S)NC(=O)c2ccc3c(c2)OCO3)cc(OC)c1OC	-	-	-	-	-
Cc1ccc(C(=O)O)cc1-c1ccc(C=C2C(=O)c3ccccc3C2=O)o1	-	-	41.5	-	-
Cc1cc(-n2c(C)cc(C(=O)CSc3nc4ccccc4c(=O)n3Cc3ccco3)c2C)no1	-	-	-	-	-6.3
Cc1cccc(N2C(=O)c3ccc(C(=O)Nc4ccccn4)cc3C2=O)c1	-	-	-	-	-
Cc1nn(-c2ccccc2)nc1CNC(=O)c1ncoc1-c1ccccc1	-7.39	-	-	-	-
CCCCN1C[C@H](O)[C@@H](O)[C@H](O)[C@H]1CO	-	-	-	-	-
Nc1nc(F)nc2c1ncn2[C@@H]1O[C@H](CO)[C@@H](O)[C@@H]1O	-	-	-	-	-
CCOC(=O)c1cc(C#N)c(Oc2cccc(C(F)(F)F)c2)nc1-c1ccccc1	-7.84	-	-	-	-
CCCn1c(C2CCCN2c2nc(-c3cccc(Br)c3)cs2)nc2ccccc21 (stereo unspecified)	-	-	-	-	-
SMILES	RGS4 act	RGS4 block	MrgX1 agonist	MrgX1 allo act	MrgX1 antag
O=C(COc1ccccc1)N=C1SC2CS(=O)(=O)CC2N1c1ccc(F)cc1 (stereo unspecified)	-	-	-	-	-
CN(C)CCCN(C(=O)c1ccc(C(=O)c2ccccc2)cc1)c1nc2cc3c(cc2s1)OCCO3	-8.8	-	-	-	-
COc1ccc([C@@H]2CC=C(C(=O)O)CN2S(=O)(=O)c2ccc(Cl)cc2)cc1	.	.	-	7.96	-
Cc1coc2c(C)c3oc(=O)c(CCC(=O)NCCN4CCOCC4)c(C)c3cc12	-7.02	-	-	-	-
O=C(C1CCN(Cc2ccc(Cl)cc2)CC1)N1CCN(C(c2ccccc2)c2ccccc2)CC1	-8.01	-	-	-	-
C[C@]1(CC/C(=C/CO)CO)[C@H](CO)CC[C@@]23COC(=O)C2=CCC[C@@H]31	.	.	-	-	-
